The record followed here is ChEMBL document CHEMBL1153567, “Synthesis of novel pyrazole derivatives and evaluation of their antidepressant and anticonvulsant activities” (2009).

Each structure is given as a SMILES string. The source made the active and inactive calls. The calls are words filed in the database; no cut-off is given here.

Assay [1] concerns Mus musculus. The assay is described as follows: Antidepressant activity in Swiss-Webster mouse assessed as reduction in duration of immobility time at 10 mg/kg, ip by tail suspension behavioral despair test. The format is functional. On the set-up: scale not given: the % may be the effect or the level left. The conditions noted are these: route intraperitoneal. The method in brief: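 Tail suspension test in mice (n = 6/group; 22 ± 3 °C, 60 ± 5% humidity, 12 h light cycle, acclimated ≥2 days). Doses given ip in 0.5% w/v CMC at 0.5 mL/100 g; controls received CMC, imipramine 10 mg kg⁻¹ ip as reference. After 1 h, mice hung by tape 1 cm from the tail tip, 80 cm above the floor. Passive, motionless immobility timed over 6 min; mean ± S.E.M. and % change from control.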

Assay [2] concerns Mus musculus. The assay is described as follows: Anticonvulsant activity in Swiss-Webster mouse assessed as protection against PTZ-induced clonic seizures at 20 mg/kg, ip administered 1 hr before PTZ. It counts as functional. As to conditions: route intraperitoneal. The procedure, abridged: (§1)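 Mice (n = 6/group), kept at 22 ± 3 °C, 60 ± 5% humidity, 12 h light/dark cycle, acclimated ≥2 days, free food and water. Agents given ip in 0.5% w/v CMC in water at 0.5 mL/100 g. After 1 h, PTZ 100 mg kg⁻¹ ip (0.5% solution). Observed 30 min; no clonic spasm episode lasting ≥5 s counted as protection. % protection = (control − treated convulsions)/control × 100.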

Assay [3] has as its system Mus musculus. The assay is described as follows: Antidepressant activity in Swiss-Webster mouse assessed as reduction in duration of immobility time at 10 mg/kg, ip by tail suspension behavioral despair test relative to imipramine. It counts as functional. The arrangement: scale not given: the % may be the effect or the level left. As to conditions: route intraperitoneal.

The subject of assay [4] is Mus musculus. The assay is described as follows: Anticonvulsant activity in Swiss-Webster mouse assessed as protection against PTZ-induced clonic seizures at 30 mg/kg, ip administered 1 hr before PTZ. It counts as functional, organism-based. The arrangement: dose 30 mg/kg. The procedure, abridged:
as §1

The test system of assay [5] is Mus musculus. The assay is described as follows: Anticonvulsant activity in Swiss-Webster mouse assessed as protection against PTZ-induced clonic seizures at 20 mg/kg, ip administered 1 hr before PTZ.

For the compound `N#CC1=C(N)N(C(=O)c2cccs2)NC1(C#N)C#N`, the Activity is given as 10.6% in assay [1] and 56.8% in assay [2].

Turning to `CCOC(=O)c1[nH]n(C(=O)c2cc3ccccc3[nH]2)c(=O)c1C#N`, the results for the Activity in assay [1], in assay [3] and in assay [2] were 30.54%, 78.1% and 74%, respectively. Also, the result in assay [4] was Active.

In the case of `CCOC(=O)c1[nH]n(C(=O)c2cccs2)c(=O)c1C#N`, the Activity in assay [1] is on record as 18.33%; in assay [3], 66.4%; in assay [2], 78.7%. In assay [4], the outcome was Active.

As to `O=C(NNC(=O)c1ccccn1)c1ccccn1`, the Activity is listed as 32.39% in assay [1] and 80.2% in assay [3].

As for `O=C(NNC(=O)c1cccs1)c1cccs1`, the Activity in assay [1] was found to be 72.22%.

Take `O=C1NC(=O)C(c2ccccc2)(c2ccccc2)N1`: in assay [5], the result was Active.

Turning to `O=C(NNC(=O)c1cc2ccccc2[nH]1)c1cc2ccccc2[nH]1`, in assay [1], the Activity stood at 17.8%.

As for `CCOC(=O)c1[nH]n(C(=O)c2ccccc2)c(=O)c1C#N`, the values for the Activity in assay [1], in assay [3] and in assay [2] were 24.41%, 71.8% and 74.5%, respectively. Also, the result in assay [4] was Active.

`N#CC1=C(N)N(C(=O)c2cc3ccccc3[nH]2)NC1(C#N)C#N`: in assay [1], the Activity is on record as 17.67%.

As for `O=C(NNC(=O)c1ccccc1)c1ccccc1`, the figures for the Activity in assay [1] and in assay [2] were 71.96% and 65.1%, respectively.

With `CCOC(=O)c1[nH]n(C(=O)c2ccccn2)c(=O)c1C#N`, the values for the Activity in assay [1], in assay [3] and in assay [2] were 36.99%, 86.1% and 53.7%, respectively.

For `N#CC1=C(N)N(C(=O)c2ccccc2)NC1(C#N)C#N`, the Activity in assay [1] is 9.37%.

With `CN(C)CCCN1c2ccccc2CCc2ccccc21` [IMIPRAMINE], the Activity in assay [1] is listed as 45.75%.

For `N#CC1=C(N)N(C(=O)c2ccccn2)NC1(C#N)C#N`, the Activity in assay [1] stood at 38.76%; in assay [3] it was 88.6%.
